High-throughput results deposited in PubChem BioAssay by several laboratories.
Only some compounds are listed: those with a hit (about 1.2% of all), similar ones and a draw of the others.
CaV13 FRET inh: Primary screen for inhibitors of IQ motif and Ca2+-dependent inactivation inhibitor domain binding in CACNA1D, Förster resonance energy transfer in living cells, …; HEK cells, CFP/YFP FRET ICDI-IQ, plate reader, 10 min; percent FRET-ratio fall versus neutral wells; inhibition, % at 12.3 µM; hit rate 0.098% among 340,000;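 active means mean replicate inhibition of at least 30% and at least 1% of replicates passing that level; inconclusive means only one of the two criteria is met; inactive means neither criterion is met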;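 further: 0% = median of the neutral control wells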
Runt-CBFb FRET: inhibitors of RUNX1 Runt–CBFb binding, primary screen, biochemical, FRET, Cerulean-Runt, Venus-CBFb, uHTS | hit rate 0.46% among 220,000 | Cerulean-Runt/Venus-CBFb FRET ratio 530/480, 1 h | Runt-related transcription factor 1 (Homo sapiens) + Core-binding factor subunit beta … | inhibition, % at 20 µM;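 active means inhibition over about 50% at 20 µM in the single-dose screen, limit read from the data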;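 further: 0% = DMSO wells and 100% = excess unlabeled CBFb competitor control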
Target sequence (Q01196 whole entry, looked up): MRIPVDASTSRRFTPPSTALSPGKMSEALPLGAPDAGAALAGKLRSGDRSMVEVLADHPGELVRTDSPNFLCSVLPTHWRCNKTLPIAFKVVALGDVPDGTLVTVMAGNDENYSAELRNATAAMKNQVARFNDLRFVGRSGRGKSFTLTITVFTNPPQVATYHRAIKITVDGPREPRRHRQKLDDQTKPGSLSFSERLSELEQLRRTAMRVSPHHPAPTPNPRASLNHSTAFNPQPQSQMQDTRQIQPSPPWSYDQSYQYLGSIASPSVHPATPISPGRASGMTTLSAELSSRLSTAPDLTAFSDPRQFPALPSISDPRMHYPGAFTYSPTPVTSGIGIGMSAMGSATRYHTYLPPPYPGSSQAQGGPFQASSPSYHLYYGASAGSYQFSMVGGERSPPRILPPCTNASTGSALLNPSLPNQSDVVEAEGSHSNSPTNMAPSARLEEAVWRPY
Target sequence (Q13951 whole entry, looked up): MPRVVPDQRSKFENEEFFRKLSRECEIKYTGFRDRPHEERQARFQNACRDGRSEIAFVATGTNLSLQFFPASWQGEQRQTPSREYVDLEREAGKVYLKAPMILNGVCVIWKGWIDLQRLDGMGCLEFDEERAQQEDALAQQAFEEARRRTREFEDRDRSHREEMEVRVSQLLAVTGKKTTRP
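test system = Cerulean-tagged RUNX1 Runt domain (FRET donor) fusion protein | reagent = Venus-CBFb binding partner, 100 nM | incubation = protein complex preformed 1 h, compound exposure 1 h, room temperature, dark | detection = FRET fluorescence | read-out basis = loss of energy transfer signal | controls = 5 µM unlabeled CBFb as full-inhibition high control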
Runt-SMMHC FRET: inhibitors of RUNX1 Runt–CBFb-SMMHC binding, primary screen, biochemical, FRET, Cerulean-Runt, Venus-CBFb-SMMHC, uHTS; Cerulean-Runt/Venus-CBFb-SMMHC FRET ratio 530/480, 1 h; hit rate 0.74% among 220,000; Runt-related transcription factor 1 (Homo sapiens) + Core-binding factor subunit beta …; inhibition, % at 20 µM;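 active means mean inhibition across duplicate retests at 20 µM reaching about 50%, limit read from the data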;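 further: 0% = DMSO wells and 100% = wells with excess untagged CBFb-SMMHC; inhibitors lower the FRET ratio by blocking Runt binding to CBFb-SMMHC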
RanGTP-Imp inh: inhibitors of RanGTP-importin-beta interaction, primary screen, biochemical, FRET, CFP-Ran, YFP-importin-beta, homogeneous. hit rate 1.1% among 300,000. inhibition, % (test concentration not listed). AID 2216, 2009. cell-free CFP-Ran/YFP-importin-beta FRET ratio. Ran GTPase (GTP-bound) - importin-beta complex;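 active means more than half of the replicate wells show a fall in the fluorescence ratio signal beyond about 16%, limit read from the data, passing the limit was not always enough; inconclusive means exactly half of the replicate wells pass the set limit; inactive means fewer than half of replicates pass the limit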;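 further: 0% = DMSO wells and 100% = Ran loaded with GDP instead of GTP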
Numbers without * were called inactive; u = inconclusive; x = no result given; + = active, no number.

SMILES	CaV13 FRET inh	Runt-CBFb FRET	Runt-SMMHC FRET	RanGTP-Imp inh
Cc1ccc(NC(=O)c2cc3ccccc3oc2=N)cc1	-20	x	x	-6
COCCNC(=O)Nc1ccc2nc(-c3cccs3)c(-c3cccs3)nc2c1	-2	15	81*	120*
CCOC(=O)Cc1csc(/N=C/c2c(O)n(-c3ccc(C)c(C)c3)c(=O)c3ccccc23)n1	-24	-82	62*	-2
COC(=O)c1noc(C)c1-c1ccnn1C(=O)c1ccc(C)cc1	-2	-1	-6	12*
COc1cc(C(=O)Nc2sc3c(c2C#N)CCN(C(C)=O)C3)cc(OC)c1OC	-5	29	79*	38*
CC(C)n1c(=O)c2ccccc2n1Cc1cn(Cc2cccs2)nn1	-9	x	x	x
Cc1cc(C)c2c(=O)n(CC(=O)Nc3ccc(Cl)cc3)sc2n1	-2	0	47	-6
O=C1CC(/C=C/c2ccccn2)=Nc2ccccc2N1	-17	-3	-6	-2
CC1(C)CC(=O)C2=C(C1)Nc1ccccc1NC2	-244	-28	87*	-10
Cc1cc(C)nc(SCC(=O)OCC(=O)N(C)c2c(N)n(Cc3ccccc3)c(=O)[nH]c2=O)n1	-5	x	x	2
COc1ccccc1C(=O)Nc1ccc(-c2nnc(SCC(=O)O)n2C)cc1	-4	2	-5	20*
COc1ccc(CNc2cc(C)nc3ccc(OC)cc23)cc1	-2	x	x	-6
COCCCNC(=O)/C(C#N)=C/c1c(N2CCN(c3ccccc3)CC2)nc2c(C)cccn2c1=O	-4	x	x	32*
Oc1c(N=Nc2ccccc2)sc2ccccc12	-3	-6	-10	29*
Cc1cccc(NC(=O)/C(C#N)=C/c2cn(CC(=O)NCc3ccco3)c3ccccc23)c1C	-12	-60	-46	57*
COc1ccc(CNC(=O)c2cc3c(=O)n4cccc(C)c4nc3n(CC3CCCO3)c2=N)cc1 (centres undefined)	-2	x	x	77*
N#CC(C#N)=Cc1c[nH]c(=O)c(C#N)c1Nc1ccccc1	2	x	x	67*
OC(c1ccccc1)c1ccncc1 (centres undefined)	-11	x	x	1
Clc1cccc(CN2CCN(c3ncc(Cc4ccccc4)cn3)CC2)c1Cl	-9	x	x	x
CCSC1=C(C#N)C(c2cccc(O)c2)CC(=O)N1 (centres undefined)	-7	1	-1	0
CCOc1ccc(NC(=S)NNC(=S)Nc2cccc(C(F)(F)F)c2)cc1	3	19	7	22*
CC(C(=O)O)N1C(=O)C2C3CC(C2C1=O)C1C(c2ccccc2)c2sc(=O)[nH]c2SC31 (centres undefined)	-16	18	12	74*
O=C(O)c1ccc(Cl)c(NC(=O)C2CCN(S(=O)(=O)c3ccc4c(c3)OCCO4)CC2)c1	-6	x	x	x
Cc1cc(NC(=O)CCC(=O)N(c2ccccc2F)C(C(=O)NC2CCCC2)c2ccccc2)no1 (centres undefined)	-7	x	x	2
CCOC(=O)/C(=C/c1ccc(OC)cc1)NC(=O)c1ccco1	-6	2	-4	1
SMILES	CaV13 FRET inh	Runt-CBFb FRET	Runt-SMMHC FRET	RanGTP-Imp inh
COc1ccccc1N1CCN(C(=O)c2ccc3nc(-c4ccco4)c(-c4ccco4)nc3c2)CC1	-6	9	-43	33*
COc1ccc(C(=O)NCc2cc(C)nc3ccccc23)cc1	-18	0	-4	3
CN1CCc2nc(NC(=O)COc3ccc4ccccc4c3)sc2C1	4	x	51	8
CCCC(=O)Nc1nn(CC)c2nc3ccc(C)cc3cc12	-4	x	x	u
C=CCn1c(N)c(C(=O)NCC2CCCO2)c2nc3ccccc3nc21 (centres undefined)	x	4	46	107*
CC(C)(CC1(C)NC(=O)NC1=O)OCc1ccccc1 (centres undefined)	-7	x	x	x
CC(C)CCNC(=O)C(=O)NCc1ccccc1	-5	-1	-6	-1
O=C1c2cnc3ncnn3c2CC2c3ccccc3CCN12 (centres undefined)	-2	14	36	4
